In test [1] the test system is JNK activation in C22A-ZAK-transfected HEK-293T cells. Kind of test: Western blotting of phospho-JNK. It counts as cell-based, human. As to conditions: H2O2 1 mM, 30 min. The method, boiled down: (§1)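 HEK-293T cells stably expressing FLAG-ZAK came from retroviral infection and hygromycin selection. They grew 24 h in DMEM/10% FBS, then were serum-starved 24 h and treated at 37 °C. Cells were sonicated in PBS with protease and phosphatase inhibitors. For blotting, 30 μg soluble lysate went on SDS-PAGE and nitrocellulose, blocked in 5% milk/TBST, with primary antibodies (1:2000, 16 h, 4 °C) and IRDye secondaries (1:10,000, 1 h). Read-out: infrared-scanned phospho-JNK, normalized.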

Test [2] concerns JNK activation in WT-ZAK-transfected HEK-293T cells. The test can be described thus: Western blotting of phospho-JNK. The test is classed as cell-based, human. As to conditions: H2O2 1 mM, 30 min. In short, it runs like this:
as §1
Background: In western blotting, separated proteins are transferred to a membrane and probed.

In test [3] the target is T1, WT-ZAK and C22A-ZAK (Homo sapiens, UniProt Q9NYL2). Kind of test: gel-based ABPP, HNEyne labelling in proteomes. As to conditions: 10 μM HNEyne, 1 hour, HEK-293T lysate. The test is classed as binding.
For test [4], the target named is T1, WT-ZAK and C22A-ZAK. The test can be described thus: gel-based ABPP, HNEyne labelling in living cells. The test is classed as cell-based. As to conditions: 5 μM HNEyne, 1 hour, 37°C.

T1 sequence (Q9NYL2 1-455 isoform Q9NYL2-2, stated change not applied): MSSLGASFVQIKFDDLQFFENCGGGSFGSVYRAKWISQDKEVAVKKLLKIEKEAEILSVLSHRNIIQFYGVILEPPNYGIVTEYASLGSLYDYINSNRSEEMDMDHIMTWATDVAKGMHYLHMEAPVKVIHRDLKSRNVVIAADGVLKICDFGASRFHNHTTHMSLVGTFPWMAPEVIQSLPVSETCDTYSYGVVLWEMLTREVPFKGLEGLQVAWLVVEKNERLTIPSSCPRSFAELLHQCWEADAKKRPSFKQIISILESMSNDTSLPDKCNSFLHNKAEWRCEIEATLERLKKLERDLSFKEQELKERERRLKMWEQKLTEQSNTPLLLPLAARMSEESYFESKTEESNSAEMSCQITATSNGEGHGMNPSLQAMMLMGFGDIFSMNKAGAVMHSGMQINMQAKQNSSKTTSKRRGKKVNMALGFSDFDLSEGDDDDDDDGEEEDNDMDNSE

On to `OO` [H2O2], for which the “JNK activity after H2O2” value in test [1] and in test [2] was “stimulated JNK activity” in each case.
In the case of `C#CCCCC(O)C=CC=O` (stereo not shown) [HNEyne], the “direct labeling of ZAK by HNEyne in vitro” value in test [3] is on record as “direct labeling of WT-, but not the C22A-ZAK mutant”. Further, the “direct labeling of ZAK by HNEyne in living cells” value in test [4] is on record as “direct labeling of WT-, but not the C22A-ZAK mutant”.

These data come from article PMC3901407 (Nature methods, 2013).
